Measurements taken from ChEMBL document CHEMBL1828498, “Identification and characterization of a novel integrin-linked kinase inhibitor” (J Med Chem, 2011).
The source made the active and inactive calls. No cut-off for these calls is given here.

Key:
[1] = biological target: Hepatocyte growth factor receptor (Homo sapiens) (UniProt P08581); test: Inhibition of Met at 5 uM assessed as remaining activity
Procedure, shortened: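 Panel of 20 recombinant kinases, profiled by a commercial vendor.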

PC-3 [2] = test: Suppression of tumor growth in human PC3 cells xenografted in nude mouse at 50 mg/kg/day, po administered for 35 days relative to control; assay type: functional
Procedure, shortened: (§1)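 Male NCr athymic nude mice, s.c. 0.5 × 10^6 PC-3 cells in 50% Matrigel; established tumors randomized (n=6) to daily oral gavage in 0.5% methylcellulose/0.1% Tween 80 in water, 10 μL/g, 35 days; weekly caliper volume = width² × length × 0.52; mean ± SEM, ANOVA or t-test.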

PC-3 [3] = test: Induction of apoptosis in human PC3 cells assessed as early apoptotic cells at 2 uM by annexin V/PI staining (reference value: 5.6%); assay type: functional
[4] = biological target: Protein kinase C alpha type (Homo sapiens) (UniProt P17252); test: Inhibition of PKCalpha at 5 uM assessed as remaining activity
PC-3 [5] = test: Induction of apoptosis in human PC3 cells assessed as PARP cleavage by Western blot analysis; assay type: functional, cell-based
Procedure, shortened: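 PC-3 cells treated 24 h in 5% FBS medium. Lysed in 1% SDS/10 mM EDTA/50 mM Tris pH 8.1, equal protein on SDS-PAGE, primary antibody 1:1000 at 4°C for 2 h, HRP secondary, ECL detection. Read-outs PARP cleavage and LC3-II conversion; blots representative of three experiments.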

PC-3 [6] = test: Suppression of tumor growth in human PC3 cells xenografted in nude mouse at 25 mg/kg/day, po administered for 35 days relative to control; assay type: functional; procedure, shortened: as §1
[7] = biological target: T1, Scaffold protein ILK (Homo sapiens) (UniProt Q13418); test: Inhibition of ILK in human PC3 cells assessed as decrease in phosphorylated JNK concentration by Western blot analysis; assay type: cell-based; conditions: PC-3
T1 sequence (whole entry): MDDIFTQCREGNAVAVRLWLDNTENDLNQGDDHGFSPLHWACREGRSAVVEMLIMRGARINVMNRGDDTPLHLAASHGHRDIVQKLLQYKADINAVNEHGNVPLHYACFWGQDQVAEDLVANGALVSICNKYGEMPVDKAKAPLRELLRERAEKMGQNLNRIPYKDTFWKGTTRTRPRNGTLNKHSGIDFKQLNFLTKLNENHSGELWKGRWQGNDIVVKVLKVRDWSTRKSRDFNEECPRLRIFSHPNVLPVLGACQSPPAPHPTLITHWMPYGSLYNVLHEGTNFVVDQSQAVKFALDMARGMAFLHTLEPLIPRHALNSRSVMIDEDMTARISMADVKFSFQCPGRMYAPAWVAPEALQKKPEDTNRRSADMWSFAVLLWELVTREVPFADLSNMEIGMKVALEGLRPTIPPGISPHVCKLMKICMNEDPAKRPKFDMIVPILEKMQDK
Procedure, shortened: (§2)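 PC-3 cells exposed to graded concentrations for 24 h in 5% FBS medium. Immunoblotting for phospho-Tyr397-FAK, ERK1/2, p38 and JNK. Lysis in 1% SDS buffer, primary antibody 1:1000 at 4°C for 2 h, ECL. Three independent experiments.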

[8] = biological target: T1, Scaffold protein ILK (Homo sapiens); test: Inhibition of ILK in human PC3 cells assessed as decrease in GSK3-beta phosphorylation by Western blot analysis; assay type: cell-based; conditions: PC-3
Procedure, shortened: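 PC-3 and MDA-MB-231 cells exposed 24 h in 5% FBS medium across a concentration series. Phospho-GSK3β (Ser9) and phospho-MLC (Thr18/Ser19) detected by immunoblot: SDS lysis, primary 1:1000 at 4°C for 2 h, HRP secondary, ECL. Representative of three experiments.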

[9] = biological target: T1, Scaffold protein ILK (Homo sapiens); test: Inhibition of ILK in human PC3 cells assessed as decrease in phosphorylated ERK1/2 concentration by Western blot analysis; assay type: cell-based; conditions: PC-3; procedure, shortened: as §2
PC-3 [10] = test: Reduction in HER2 mRNA expression in human PC3 cells expressing constitutively active ILK after 24 hrs by RT-PCR analysis; assay type: functional, cell-based
Procedure, shortened: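 PC-3, PC-3/CA-ILK, SKBR3 and SKBR3/CA-ILK cells treated 24 h in 5% FBS medium; total RNA from 1 × 10^6 cells by Trizol, 1 μg reverse-transcribed, then PCR with gene-specific primers and β-actin reference.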

PC-3 [11] = test: Reduction in HER2 concentration in human PC3 cells after 24 hrs by Western blot analysis; assay type: functional, cell-based
Procedure, shortened: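 PC-3 versus stable PC-3/CA-ILK, or SKBR3 versus transient SKBR3/CA-ILK (electroporation, used 48 h after), treated 24 h in 5% FBS medium; immunoblotting with ECL; representative of three experiments.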

[12] = biological target: Proto-oncogene tyrosine-protein kinase ROS (Homo sapiens) (UniProt P08922); test: Inhibition of Ros at 5 uM assessed as remaining activity
Mus musculus = test: Toxicity in nude mouse assessed as weight loss at 50 mg/kg, po administered for 35 days; assay type: organism-based; parameters: dose 50 mg/kg, route oral; conditions: in vivo, 840 h
Procedure, shortened: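 Male NCr nude mice bearing s.c. PC-3 tumors, dosed once daily by oral gavage in 0.5% methylcellulose/0.1% Tween 80 vehicle, 10 μL/g, for 35 days; body weight recorded weekly.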

[13] = biological target: T2, 3-phosphoinositide-dependent protein kinase 1 (Homo sapiens) (UniProt O15530); test: Inhibition of PDK2 in human MDA-MB-231 cells assessed as Akt Thr-308 dephosphorylation by Western blot analysis; assay type: functional, cell-based
T2 sequence (whole entry): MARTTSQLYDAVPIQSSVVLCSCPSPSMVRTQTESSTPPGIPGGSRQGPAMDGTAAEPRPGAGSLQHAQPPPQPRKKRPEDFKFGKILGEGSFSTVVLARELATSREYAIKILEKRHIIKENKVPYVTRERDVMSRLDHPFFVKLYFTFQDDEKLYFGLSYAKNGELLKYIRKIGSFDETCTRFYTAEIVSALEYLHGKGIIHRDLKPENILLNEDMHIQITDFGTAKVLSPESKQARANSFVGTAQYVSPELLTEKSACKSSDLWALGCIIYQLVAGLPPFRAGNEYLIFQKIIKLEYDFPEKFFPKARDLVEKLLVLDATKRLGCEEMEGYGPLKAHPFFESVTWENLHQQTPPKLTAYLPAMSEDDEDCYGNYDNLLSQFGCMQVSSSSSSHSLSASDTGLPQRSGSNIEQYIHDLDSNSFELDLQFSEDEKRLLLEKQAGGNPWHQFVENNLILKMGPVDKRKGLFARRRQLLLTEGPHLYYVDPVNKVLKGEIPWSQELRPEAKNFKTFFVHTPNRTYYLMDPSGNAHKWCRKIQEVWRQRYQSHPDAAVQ
Procedure, shortened: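 Cells exposed 24 h in 5% FBS medium, final DMSO 0.1%; lysed in 1% SDS/10 mM EDTA/50 mM Tris pH 8.1, equal protein on SDS-PAGE, nitrocellulose, primary antibody 1:1000 at 4°C for 2 h, HRP secondary 1:5000, ECL detection; blots representative of three independent experiments.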

Chain of Proto-oncogene tyrosine-protein kinase ROS (Homo sapiens) (P08922 whole entry): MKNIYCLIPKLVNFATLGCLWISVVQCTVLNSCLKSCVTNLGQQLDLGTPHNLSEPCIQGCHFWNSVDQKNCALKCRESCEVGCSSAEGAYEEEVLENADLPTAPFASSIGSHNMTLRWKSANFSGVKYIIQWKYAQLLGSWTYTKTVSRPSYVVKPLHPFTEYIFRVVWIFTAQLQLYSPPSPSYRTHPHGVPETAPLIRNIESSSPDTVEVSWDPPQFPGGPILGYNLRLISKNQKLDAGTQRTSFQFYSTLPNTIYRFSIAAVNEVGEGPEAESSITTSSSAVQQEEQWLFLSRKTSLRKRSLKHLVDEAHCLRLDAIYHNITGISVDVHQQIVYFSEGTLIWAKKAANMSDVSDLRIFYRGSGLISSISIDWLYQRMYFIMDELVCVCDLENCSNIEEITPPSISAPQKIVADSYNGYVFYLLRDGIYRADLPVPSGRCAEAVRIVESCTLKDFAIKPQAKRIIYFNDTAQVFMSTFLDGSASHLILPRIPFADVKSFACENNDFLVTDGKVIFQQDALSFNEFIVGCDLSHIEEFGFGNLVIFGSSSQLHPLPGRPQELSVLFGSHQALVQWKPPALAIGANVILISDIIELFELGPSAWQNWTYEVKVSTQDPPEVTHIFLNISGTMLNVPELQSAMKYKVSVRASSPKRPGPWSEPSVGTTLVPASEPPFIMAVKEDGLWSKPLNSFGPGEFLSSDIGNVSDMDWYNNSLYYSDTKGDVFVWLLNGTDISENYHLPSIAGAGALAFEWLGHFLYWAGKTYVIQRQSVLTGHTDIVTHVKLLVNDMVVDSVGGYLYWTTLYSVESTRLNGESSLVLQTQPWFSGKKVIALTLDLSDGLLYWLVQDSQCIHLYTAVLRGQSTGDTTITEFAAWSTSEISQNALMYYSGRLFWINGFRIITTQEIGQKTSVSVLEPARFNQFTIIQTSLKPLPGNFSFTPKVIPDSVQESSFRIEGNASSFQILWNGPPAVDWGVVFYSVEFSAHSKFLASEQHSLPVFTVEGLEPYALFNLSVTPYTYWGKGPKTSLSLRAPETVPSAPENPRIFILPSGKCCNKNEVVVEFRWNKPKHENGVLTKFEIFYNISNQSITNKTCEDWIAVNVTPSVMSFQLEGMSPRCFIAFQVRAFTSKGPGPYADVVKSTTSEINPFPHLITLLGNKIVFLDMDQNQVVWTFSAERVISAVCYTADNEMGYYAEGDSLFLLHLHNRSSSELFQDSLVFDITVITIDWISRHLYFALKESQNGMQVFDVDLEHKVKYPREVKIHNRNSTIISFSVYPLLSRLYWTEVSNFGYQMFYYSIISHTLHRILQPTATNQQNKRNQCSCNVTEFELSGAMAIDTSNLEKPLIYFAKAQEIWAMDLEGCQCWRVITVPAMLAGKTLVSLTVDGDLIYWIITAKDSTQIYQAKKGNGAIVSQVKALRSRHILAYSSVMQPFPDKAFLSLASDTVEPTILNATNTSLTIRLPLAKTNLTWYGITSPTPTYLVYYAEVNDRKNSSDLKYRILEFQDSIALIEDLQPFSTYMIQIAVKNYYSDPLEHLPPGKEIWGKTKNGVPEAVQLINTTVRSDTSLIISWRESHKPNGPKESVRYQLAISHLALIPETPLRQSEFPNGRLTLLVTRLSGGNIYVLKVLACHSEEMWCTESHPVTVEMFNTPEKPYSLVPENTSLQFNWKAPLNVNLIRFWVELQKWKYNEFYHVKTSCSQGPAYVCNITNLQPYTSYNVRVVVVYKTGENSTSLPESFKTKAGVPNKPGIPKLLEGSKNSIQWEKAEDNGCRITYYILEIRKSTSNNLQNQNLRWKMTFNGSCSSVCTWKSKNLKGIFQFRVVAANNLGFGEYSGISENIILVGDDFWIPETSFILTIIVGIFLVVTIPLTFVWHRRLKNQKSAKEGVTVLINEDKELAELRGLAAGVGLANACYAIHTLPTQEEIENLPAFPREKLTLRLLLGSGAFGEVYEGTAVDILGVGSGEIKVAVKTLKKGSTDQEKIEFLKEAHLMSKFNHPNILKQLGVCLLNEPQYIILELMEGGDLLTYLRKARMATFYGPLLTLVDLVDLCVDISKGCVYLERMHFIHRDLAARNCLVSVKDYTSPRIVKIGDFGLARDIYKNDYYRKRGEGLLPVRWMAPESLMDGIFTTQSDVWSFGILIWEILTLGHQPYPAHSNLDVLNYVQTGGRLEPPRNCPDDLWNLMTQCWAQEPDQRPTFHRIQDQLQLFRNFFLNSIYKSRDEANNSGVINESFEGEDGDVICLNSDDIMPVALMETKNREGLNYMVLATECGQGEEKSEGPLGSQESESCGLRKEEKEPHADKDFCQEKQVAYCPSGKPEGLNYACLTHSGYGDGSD
Chain of Hepatocyte growth factor receptor (Homo sapiens) (P08581 whole entry): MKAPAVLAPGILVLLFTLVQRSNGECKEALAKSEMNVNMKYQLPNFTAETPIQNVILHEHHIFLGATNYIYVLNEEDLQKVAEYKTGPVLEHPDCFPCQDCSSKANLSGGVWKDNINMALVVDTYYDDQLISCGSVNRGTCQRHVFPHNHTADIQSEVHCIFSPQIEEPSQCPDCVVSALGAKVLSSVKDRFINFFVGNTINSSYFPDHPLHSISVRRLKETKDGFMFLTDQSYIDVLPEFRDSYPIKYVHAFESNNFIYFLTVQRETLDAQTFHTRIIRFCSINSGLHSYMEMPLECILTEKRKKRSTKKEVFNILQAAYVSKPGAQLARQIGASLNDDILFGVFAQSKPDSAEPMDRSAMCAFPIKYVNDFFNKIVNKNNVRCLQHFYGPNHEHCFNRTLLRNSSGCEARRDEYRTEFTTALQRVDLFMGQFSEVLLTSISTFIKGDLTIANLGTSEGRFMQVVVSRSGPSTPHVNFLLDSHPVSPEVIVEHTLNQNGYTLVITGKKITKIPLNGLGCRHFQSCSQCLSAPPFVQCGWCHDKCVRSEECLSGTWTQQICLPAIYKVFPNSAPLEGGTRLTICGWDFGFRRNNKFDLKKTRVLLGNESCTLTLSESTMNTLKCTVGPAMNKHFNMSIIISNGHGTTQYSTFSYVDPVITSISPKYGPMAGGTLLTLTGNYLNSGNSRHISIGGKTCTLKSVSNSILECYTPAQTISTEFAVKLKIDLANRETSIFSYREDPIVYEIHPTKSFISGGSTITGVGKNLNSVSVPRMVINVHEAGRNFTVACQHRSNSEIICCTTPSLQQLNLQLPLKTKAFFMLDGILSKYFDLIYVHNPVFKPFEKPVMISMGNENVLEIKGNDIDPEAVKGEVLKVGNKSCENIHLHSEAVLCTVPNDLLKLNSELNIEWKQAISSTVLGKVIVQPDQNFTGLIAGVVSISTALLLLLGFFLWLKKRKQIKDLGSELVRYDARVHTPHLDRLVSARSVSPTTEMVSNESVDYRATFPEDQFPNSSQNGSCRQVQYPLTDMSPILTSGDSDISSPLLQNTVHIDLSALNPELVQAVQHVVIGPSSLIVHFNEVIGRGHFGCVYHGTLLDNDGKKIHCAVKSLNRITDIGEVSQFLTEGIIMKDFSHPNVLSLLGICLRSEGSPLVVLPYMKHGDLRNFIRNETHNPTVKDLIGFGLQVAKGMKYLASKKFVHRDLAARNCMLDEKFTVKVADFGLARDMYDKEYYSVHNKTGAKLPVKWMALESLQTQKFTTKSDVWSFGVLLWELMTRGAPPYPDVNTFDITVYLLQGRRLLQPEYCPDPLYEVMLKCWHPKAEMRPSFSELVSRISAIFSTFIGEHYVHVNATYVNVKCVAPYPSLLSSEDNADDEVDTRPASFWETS

SMILES: CNC(=O)CCc1cc(-c2ccc(-c3ccc(C(F)(F)F)cc3)cc2)n(-c2ccc(N3CCNCC3)cc2)n1
- Activity [1]: 110%
- Activity (PC-3 [2]): 62%
- Activity (PC-3 [3]): 7.1%
- Activity [4]: 97%
- Activity (PC-3 [5]): Dose-dependent effect
- Activity (PC-3 [6]): 48%
- inhibition [7]: inactive
- inhibition [8]: Active
- inhibition [9]: Dose-dependent effect
- Activity (PC-3 [10]): inactive
- Activity (PC-3 [11]): Dose-dependent effect
- Activity [12]: 103%
- Activity (Mus musculus): Non-toxic
- inhibition [13]: inactive
